The structures appear in SMILES notation. Active and inactive are the calls of the source. The rule behind the calls is not given here.

These results are taken from ChEMBL document CHEMBL4184319, “Fluorescent-Labeled Selective Adenosine A2B Receptor Antagonist Enables Competition Binding Assay by Flow Cytometry” (J Med Chem, 2018).

Assay [1] concerns the target T1, Adenosine receptor A2b (Rattus norvegicus, UniProt P29276).
T1 sequence (P29276 whole entry): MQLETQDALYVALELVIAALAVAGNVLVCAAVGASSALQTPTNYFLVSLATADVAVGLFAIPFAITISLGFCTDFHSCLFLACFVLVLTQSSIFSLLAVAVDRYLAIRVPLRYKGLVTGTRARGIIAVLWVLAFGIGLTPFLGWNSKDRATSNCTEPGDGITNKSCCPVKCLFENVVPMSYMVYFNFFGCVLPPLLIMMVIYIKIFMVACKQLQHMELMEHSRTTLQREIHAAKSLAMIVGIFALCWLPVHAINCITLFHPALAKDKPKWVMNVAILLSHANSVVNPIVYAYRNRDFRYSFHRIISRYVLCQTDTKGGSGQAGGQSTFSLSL
Kind of assay: Displacement of [3H]PSB-603 from recombinant rat adenosine A2B receptor expressed in CHO cell membranes after 75 mins by liquid scintillation counting method. In outline:
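Membranes pre-incubated 10-15 min with ADA 0.12 IU/mL. DMSO 2.5 % final. Filtration on GF/B with ice-cold 50 mM Tris-HCl pH 7.4 containing 0.1 % BSA, then scintillation counting. Curves used 6-7 concentrations over 3 log units. At least three experiments.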
For orientation: Displacement assays read how much labelled ligand stays bound in the presence of the test substance.

Assay [2] concerns the target T2, Adenosine receptor A2b (Homo sapiens, UniProt P29275).
T2 sequence (P29275 whole entry): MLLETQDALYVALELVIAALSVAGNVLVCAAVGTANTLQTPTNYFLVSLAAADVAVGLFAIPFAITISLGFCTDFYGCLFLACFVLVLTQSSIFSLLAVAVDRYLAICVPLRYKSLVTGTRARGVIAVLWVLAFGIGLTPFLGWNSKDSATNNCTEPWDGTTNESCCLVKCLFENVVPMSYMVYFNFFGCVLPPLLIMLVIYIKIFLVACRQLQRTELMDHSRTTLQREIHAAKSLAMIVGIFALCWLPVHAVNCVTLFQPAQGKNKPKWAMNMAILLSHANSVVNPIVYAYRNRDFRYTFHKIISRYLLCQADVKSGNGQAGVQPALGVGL
The assay can be described thus: Antagonist activity at recombinant human adenosine A2B receptor expressed in CHO cell membranes assessed as inhibition of NECA-induced cAMP accumulation preincubated for 1 hr followed by NECA induction measured after 5 mins in presence of [3H]cAMP and bovine cAMP-binding protein by liquid scintillation counting method. Format: functional. Put shortly:
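CHO cells stably expressing human A2BAR, pre-incubated with antagonist dilutions for 1 h at 37°C, then stimulated with NECA (10 µM final) for 5 min at 37°C. Reaction stopped with hot (90 °C) lysis solution (4 mM EDTA, 0.01 % Triton X100). cAMP quantified by radioactive competition with [³H]cAMP and bovine adrenal cAMP-binding protein. Response expressed as % of NECA response without antagonist. Means ± SEM, three independent experiments in duplicate.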
For orientation: Cyclic AMP is a second messenger, typically raised through Gs and lowered through Gi signalling.

The nature of assay [3]: Selectivity ratio of Ki for adenosine A2A receptor in rat brain striatal membranes to Ki for recombinant human adenosine A2B receptor expressed in CHO cell membranes. In kind it is cell-based.
Assay [4] in a line: Selectivity ratio of Ki for recombinant human adenosine A2A receptor expressed in HEK cell membranes to Ki for recombinant rat adenosine A2B receptor expressed in CHO cell membranes. In kind it is cell-based.
Assay [5] can be described thus: Selectivity ratio of Ki for adenosine A2A receptor in rat brain striatal membranes to Ki for recombinant mouse adenosine A2B receptor expressed in CHO cell membranes. Format: cell-based.
The nature of assay [6]: Selectivity ratio of Ki for recombinant human adenosine A1 receptor expressed in CHO cell membranes to Ki for recombinant mouse adenosine A2B receptor expressed in CHO cell membranes. Format: cell-based.
The next assay is filed under the species Rattus norvegicus. The assay can be described thus: Selectivity ratio of Ki for adenosine A2A receptor in rat brain striatal membranes to Ki for recombinant rat adenosine A2B receptor expressed in CHO cell membranes. In kind it is cell-based.
The nature of assay [7]: Selectivity ratio of Ki for recombinant human adenosine A1 receptor expressed in CHO cell membranes to Ki for recombinant rat adenosine A2B receptor expressed in CHO cell membranes. Format: cell-based.
For a further assay, the target named is Adenosine receptor A2a (Rattus norvegicus, UniProt P30543). The assay can be described thus: Displacement of [3H]MSX-2 from adenosine A2A receptor in rat brain striatal membranes after 30 mins by liquid scintillation counting method. Format: cell membranes, Striatum, Membrane. Put shortly:
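[³H]MSX-2 (1 nM) used with rat striatal or human A2A-HEK membranes, 30 min at rt. Membranes pre-incubated 10-15 min with ADA 0.12 IU/mL. DMSO 2.5 % final. GF/B filtration, then scintillation counting. Curves used 6-7 concentrations over 3 log units. At least three experiments, in duplicate (human) or triplicate (rat).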

Assay [8] has as its target T3, Adenosine receptor A2b (Homo sapiens) (UniProt P29275).
T3 sequence (whole entry): T2 sequence (P29275 whole entry)
Kind of assay: Binding affinity to recombinant human adenosine A2B receptor expressed in CHO cell membranes at 100 nM after 15 mins by confocal microscopic method. In kind it is cell-based. In outline: (§1)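 Live CHO cells stably expressing human A2BAR (or wild-type CHO as control) grown on chambered coverslips to about 80 % confluency. Incubated with fluorescent ligand (100 nM) for 15 min at 37°C, alone or after 30 min pre-incubation with PSB-603 (100 nM) or DPCPX (1 µM). Confocal laser scanning imaging with identical settings across conditions. Three similar experiments.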

Assay [9] can be described thus: Selectivity ratio of Ki for recombinant human adenosine A2A receptor expressed in HEK cell membranes to Ki for recombinant mouse adenosine A2B receptor expressed in CHO cell membranes. In kind it is cell-based.
Assay [10] has as its target T3, Adenosine receptor A2b (Homo sapiens). Kind of assay: Binding affinity to recombinant human adenosine A2B receptor expressed in CHO cell membranes at 100 nM after 15 mins in presence of DPCPX by confocal microscopic method. Format: cell-based. In outline: as §1
In a further assay the target is T4, Adenosine receptor A3 (Homo sapiens, UniProt P0DMS8).
T4 sequence (P0DMS8 whole entry): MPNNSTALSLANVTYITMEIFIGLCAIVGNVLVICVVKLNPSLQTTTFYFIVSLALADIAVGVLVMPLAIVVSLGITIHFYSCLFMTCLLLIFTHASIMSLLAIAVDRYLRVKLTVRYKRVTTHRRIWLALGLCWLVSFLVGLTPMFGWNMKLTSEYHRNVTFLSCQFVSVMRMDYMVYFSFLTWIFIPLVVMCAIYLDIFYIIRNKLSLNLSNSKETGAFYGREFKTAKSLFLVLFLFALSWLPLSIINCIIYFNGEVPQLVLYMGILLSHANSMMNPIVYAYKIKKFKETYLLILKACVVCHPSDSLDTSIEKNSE
The assay can be described thus: Displacement of [3H]PSB-11 from recombinant human adenosine A3 receptor expressed in CHO cell membranes after 45 mins by liquid scintillation counting method. Put shortly:
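Human A3-CHO membranes incubated with [³H]PSB-11 (1 nM) for 45 min at rt, after 10-15 min pre-incubation with ADA 0.12 IU/mL. Nonspecific binding defined with 100 µM R-PIA. DMSO 2.5 % final. GF/B filtration, then scintillation counting. Curves used 6-7 concentrations over 3 log units. At least three experiments in duplicate.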

Adenosine receptor A2a, sequence (P30543 whole entry): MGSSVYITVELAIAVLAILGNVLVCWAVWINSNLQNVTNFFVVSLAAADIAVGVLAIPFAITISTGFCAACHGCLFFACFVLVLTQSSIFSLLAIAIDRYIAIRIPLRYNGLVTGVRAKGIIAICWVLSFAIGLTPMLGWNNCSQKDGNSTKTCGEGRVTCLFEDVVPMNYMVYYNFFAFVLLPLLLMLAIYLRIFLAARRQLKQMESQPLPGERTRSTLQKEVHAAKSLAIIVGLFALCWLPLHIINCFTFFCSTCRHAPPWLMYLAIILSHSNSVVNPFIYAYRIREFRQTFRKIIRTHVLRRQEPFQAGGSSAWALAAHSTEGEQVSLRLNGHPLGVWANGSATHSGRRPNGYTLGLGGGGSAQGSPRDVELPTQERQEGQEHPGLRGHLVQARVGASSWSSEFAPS

For the compound `CCCn1c(=O)[nH]c2nc(-c3ccc(OCC(=O)NCCC4=C5C(C)=CC(C)=[N+]5[B-](F)(F)n5c(C)cc(C)c54)cc3)[nH]c2c1=O`, the values for the inhibition constant Ki at Adenosine receptor A2b [1], at Adenosine receptor A2a and on Adenosine receptor A3 were 0.18 nM, above 10 µM and above 10 µM, respectively. Further, the IC50 (in general, the point on the concentration scale where inhibition reaches its midpoint) on Adenosine receptor A2b [2] stood at 262 nM. In addition, the Ratio Ki is above 150 in assay [3]; above 1000 in assay [4]; above 150 in assay [5]; above 1000 in [6]; above 150 in the assay listed under Rattus norvegicus; above 1000 in assay [7]. The Ratio Ki in assay [9] is above 1000. Further, the result in [8] was Active. The result in [10] was inactive.
